Screens from PubChem BioAssay.
Only some compounds are listed: those with a hit (about 2.7% of all), similar ones and a draw of the others.
PAFAH2 FP inh: PAFAH2 (human) inhibition; Q99487; recombinant PAFAH2, FP-rhodamine activity probe, fluorescence polarization; inhibition, % at 3.39 µM; 0.99% of 340,000 active; AID 492956;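 active means inhibition above the mean over all tested compounds plus 3 SD, cut at about 30% in these data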;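 further: inhibitors block probe labeling of enzyme so polarization drops; 0% = enzyme with DMSO and 100% = wells lacking PAFAH2 protein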
PAFAH1B2 FP inh: inhibitors of human PAFAH1B2; P68402; recombinant PAFAH1B2, FP-rhodamine activity probe, fluorescence polarization; inhibition, % at 3.39 µM; 1.2% of 340,000 active;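 active means inhibition above the mean of all tested compounds plus 3 SD, cut at about 24% in these data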;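 further: 0% = enzyme with DMSO and 100% = wells lacking PAFAH1B2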
ARFGAP1 inh: inhibits rat ARF GTPase activating protein 1; inhibition, % at 16.5 µM; 0.26% of 360,000 active; Arfgap1-stimulated ARF1 GTP hydrolysis, GDP FP detection; Q62848;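 active means inhibition above a per-plate limit, mean inhibition of low control wells plus 3 SD, cut at about 25% in these data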;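 further: 0% = DMSO wells with enzyme and 100% = wells lacking Arfgap1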
Target sequence (Q62848 1-136 limits assumed): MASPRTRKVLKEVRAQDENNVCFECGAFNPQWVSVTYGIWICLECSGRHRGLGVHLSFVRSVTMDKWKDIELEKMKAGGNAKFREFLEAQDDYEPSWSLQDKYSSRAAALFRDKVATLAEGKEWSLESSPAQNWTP
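Assay system: Rat Arfgap1 GAP domain (His6, aa 1-136), purified enzyme | Buffer or medium: HEPES 25 mM pH 7.5, NaCl 150 mM, MgCl2, DTT | Schedule: GTP hydrolysis reaction 2 h at 25 °C | Signal: FP of antibody-bound GDP Alexa 633 tracer, ex 620/em 688 nm | Measure: Percent inhibition of Arfgap1-stimulated GTP hydrolysis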
pPAFAH FP inh: inhibitors of human plasma PAF acetylhydrolase (pPAFAH) | Q13093 | recombinant pPAFAH, FP-rhodamine probe fluorescence polarization | inhibition, % at 3.39 µM | 1.5% of 330,000 active | AID 463082;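 active means inhibition above the mean inhibition across the screen plus 3 SD, cut at about 25% in these data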;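 further: inhibitors block binding of the rhodamine activity-based probe so polarization drops; 0% = enzyme with DMSO and 100% = wells lacking pPAFAH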
ASAP1 inh: ASAP1 ArfGAP inhibition; Q9ULH1; ASAP1-stimulated ARF1 GTP hydrolysis, GDP FP detection; inhibition, % at 16.5 µM; 0.19% of 360,000 active; in the data active means inhibition above about 25%;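 further: 0% = vehicle with enzyme and substrate and 100% = no enzyme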
Target sequence (Q9ULH1 325-724 limits assumed): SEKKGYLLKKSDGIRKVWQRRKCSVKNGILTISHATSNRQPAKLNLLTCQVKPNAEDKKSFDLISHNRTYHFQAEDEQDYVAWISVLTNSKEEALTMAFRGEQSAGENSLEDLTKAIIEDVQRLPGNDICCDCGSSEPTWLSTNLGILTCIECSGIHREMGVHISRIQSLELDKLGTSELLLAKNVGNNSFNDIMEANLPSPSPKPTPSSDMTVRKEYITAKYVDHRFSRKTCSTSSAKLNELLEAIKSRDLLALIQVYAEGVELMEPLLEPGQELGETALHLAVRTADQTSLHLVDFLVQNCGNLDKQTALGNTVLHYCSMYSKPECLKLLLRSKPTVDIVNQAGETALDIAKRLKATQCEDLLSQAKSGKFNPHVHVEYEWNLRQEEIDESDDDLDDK
PAFAH1B3 FP inh: inhibitors of human PAFAH1B3; inhibition, % at 3.39 µM; recombinant PAFAH1B3, FP-rhodamine probe, fluorescence polarization; Q15102; AID 492972; 0.28% of 340,000 active;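 active means inhibition above the screen-wide average of all tested compounds plus 3 SD, cut at about 25% in these data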;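 further: 0% = enzyme with DMSO only and 100% = wells lacking PAFAH1B3 protein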
An asterisk follows results filed as active; nt = no result given.

SMILES	PAFAH2 FP inh	PAFAH1B2 FP inh	ARFGAP1 inh	pPAFAH FP inh	ASAP1 inh	PAFAH1B3 FP inh
O=C(COC(=O)c1ccc2ccccc2c1O)NCc1ccccc1	4	1	10	2	-18	7
CCNC(=O)NC(=O)COC(=O)c1cccc(NS(=O)(=O)/C=C/c2ccccc2)c1	4	1	-3	4	-1	-8
CCCCCCCCN1[C@@H](CC(=O)O)c2ccc(C(F)(F)F)cc2S1(=O)=O	14	31*	6	11	-6	1
O=C(CN1CCN(S(=O)(=O)c2ccc(Cl)cc2)CC1)NC1CC1	0	29*	-4	-4	5	-3
COc1cc2c(cc1OC)CN(C(=O)CCNC(=O)c1ccc(Br)cc1)CC2	2	4	11	nt	-7	-2
COC(=O)Cc1cc(=O)[nH]c(Nc2nc3ccccc3o2)n1	19	3	-5	28*	1	11
O=C(NCc1ccccc1)[C@@H]1CCCN1C(=O)[C@H]1CCCN1C(=O)c1ccccc1F	nt	nt	-7	nt	6	nt
Cn1nccc1C(=O)Nc1ccc(Cl)cc1	-9	3	3	6	-15	5
O=C(NC(Cc1ccccc1)C(=O)O)OCC1c2ccccc2-c2ccccc21 (stereo not given)	3	27*	1	7	8	10
CCN(C(=O)COC(=O)C(C)(C)Oc1ccc(Cl)cc1)c1c(N)n(Cc2ccccc2)c(=O)[nH]c1=O	-6	1	-5	nt	15	9
O=C(NN=Cc1ccccc1O)C(=O)Nc1ccc(F)cc1	nt	nt	7	nt	-2	nt
CC1CC(C)CN(S(=O)(=O)c2ccc3c(c2)CC(=O)N3)C1 (stereo not given)	3	28*	-15	0	-22	2
CS(=O)(=O)Nc1ccccc1C(=O)Nc1cc(Cl)cc(Cl)c1	9	16	8	28*	11	8
Cc1ccc(S(=O)(=O)Nc2ccc(Cl)cc2C(=O)c2ccccc2)cc1	6	27*	-2	-1	-5	6
Cc1sc(-n2c(C)cc(/C=C3\SC(=S)NC3=O)c2C)c(C#N)c1C	15	1	8	31*	12	10
Cc1ccc(C2NC(=O)c3n[nH]c(C)c32)cc1 (stereo not given)	nt	nt	-11	nt	2	nt
O=C(NS(=O)(=O)c1ccc2ccc(S(=O)(=O)NCCSc3ccccc3)cc2c1)c1cccc2ccccc12	nt	nt	-3	nt	-1	nt
COc1ccc(C(NC(=O)/C=C/c2ccco2)c2ccc(OC)cc2)cc1	4	0	8	27*	6	0
CC(C)C[C@H](NC(=O)C1CC1)C(=O)N1CCC[C@H]1C(=O)NCc1ccccc1	nt	nt	-3	nt	-3	nt
COc1cc(NC(=O)CSc2ncnc3scc(-c4ccccc4)c23)c(C(=O)O)cc1OC	29	5	-9	31*	8	9
CC(C)(CO)NC(=O)C12CC3CC(CC(Br)(C3)C1)C2	1	26*	4	-3	0	0
CC(C)c1[nH]nc2c1C(c1cccc(C(F)(F)F)c1)N(c1ccccc1)C2=O (stereo not given)	nt	nt	-1	nt	10	nt
CC1(NC(=S)NCCCCCCNC(=S)NC2(C)CCS(=O)(=O)C2)CCS(=O)(=O)C1 (stereo not given)	4	2	-11	2	2	5
O=S1(=O)N[C@@H](Cc2ccccc2)COc2cc(NC3CC3)ccc21	nt	nt	0	nt	9	nt
CC(C)C[C@H]1COc2cccc(N3CCOCC3)c2S(=O)(=O)N1	nt	nt	-5	nt	-12	nt
SMILES	PAFAH2 FP inh	PAFAH1B2 FP inh	ARFGAP1 inh	pPAFAH FP inh	ASAP1 inh	PAFAH1B3 FP inh
COC(=O)c1ccccc1NC(=O)CN1CCC(C(=O)c2ccc3c(c2)OCCO3)CC1	1	4	0	33*	-1	5
O=C(COC(=O)c1ccc([N+](=O)[O-])s1)Nc1ccc(F)cc1	52*	10	8	12	2	34*
CC(C)NS(=O)(=O)c1ccc(OCC(=O)N2CCN(c3ccccc3)CC2)cc1	6	-4	1	9	5	-8
O=C(COC(=O)CC1CC2CCC1C2)Nc1cc([N+](=O)[O-])ccc1F (stereo not given)	49*	42*	12	18	-4	10
N#C/C(=C/c1ccco1)C(N)=S	34*	14	3	33*	3	17
O=C(CSc1nc2ccccc2s1)NCc1cc([N+](=O)[O-])ccc1O	6	29*	-2	11	1	1
O=C(CCN1C(=O)/C(=C\C=C\c2ccccc2)SC1=S)Nc1cccc(C(=O)O)c1	8	1	4	28*	5	7
O=C1C(c2ccccc2)NC(=S)N1C1CCCCC1 (stereo not given)	2	36*	6	0	-4	4
COCCN(CC1CCCN(C2Cc3ccccc3C2)C1)C(=O)c1ccc(C(C)=O)cc1 (stereo not given)	21	-2	-13	0	-11	-1
CC(C)(C)C(=O)COC(=O)c1ccc(O)cc1	-1	5	3	-6	-7	4
COc1ccc(NS(=O)(=O)c2cccc(C(=O)NCC(c3ccc(OC)cc3)N3CCOCC3)c2)cc1 (stereo not given)	-3	-1	-10	32*	-4	6
C=CC[C@@H](CC(=O)N(CCO)Cc1ccccc1)C(=O)N[C@H](C)COC(=O)[C@@H](CC=C)Cc1ccc(F)cc1	13	11	4	3	-5	7
Cc1ccc(NS(=O)(=O)c2ccc(C(=O)NCc3ccccn3)cc2)cc1	2	6	-10	31*	0	7
CN(C(=O)COC(=O)c1cc(=O)[nH]c2ccccc12)c1ccccc1	3	-1	7	5	-5	7
CC(C)C[C@H](NC(=O)c1ccco1)C(=O)N1CCC[C@H]1C(=O)NCc1ccccc1	nt	nt	7	nt	-6	nt
COc1ccc(CC(=O)N/N=C(\C)CC(=O)Nc2ccc(N(C)C)cc2)cc1	3	-2	19	5	7	2
CC(=O)c1ccc(-c2ccccc2C2=CC(=O)CC(C)(C)C2=O)cc1	nt	nt	11	nt	-7	nt
CC(Oc1ccc(Br)cc1)C(=O)Nc1ccc(S(=O)(=O)Nc2nccs2)cc1 (stereo not given)	1	28*	-6	7	4	5
Cc1ccc(S(=O)(=O)n2cnc3ccccc32)cc1	-4	1	-4	-3	-2	11
O=C(COC(=O)C1CC2C=CC1C2)Nc1ccc2c(c1)OC(F)(F)O2 (stereo not given)	46*	0	2	26*	-5	1
CCCCCCC[C@@H](C/C=C/CCC(=O)O)OC	0	10	1	11	3	8
COc1cc(C2Nc3cccc4cccc(c34)N2)cc(OC)c1OC(C)=O	-8	7	-5	11	0	32*
COc1ccc(-c2cc(C(F)F)n3ncc(C(=O)N4CCc5ccccc54)c3n2)cc1	-2	6	-1	-1	12	8
O=C(NCc1ccc2c(c1)OCO2)c1ccc(CSCc2ccc(Cl)cc2)o1	0	26*	8	18	-1	6
Cc1cccc(NC(=O)COC(=O)Cc2cccs2)c1C	8	1	10	25*	-5	12
